The text below walks through data of publication PMC4493932 (MedChemComm, 2013).

Read-outs that look alike come from different tables or passages of the source. Marks after values point to notes of the source that are not given here.

One assay has as its target human (h) P2Y6R (Homo sapiens, UniProt Q15077). Put plainly: PLC activation in 1321N1 human astrocytoma cells stably expressing the hP2Y6R. Format: cell-based. The method, boiled down: (§1)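 Agonist-induced phospholipase C activation in 1321N1 human astrocytoma cells stably expressing recombinant human P2Y6, P2Y2 or P2Y4 receptor. EC50 values are given as mean ± SEM. Efficacy is expressed as percent of the maximal activation by a full agonist at 10 μM. Subtype selectivity is taken as the ratio of EC50 values.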

The target of the next assay is hP2Y2R (Homo sapiens, UniProt P41231). As to the kind of experiment: PLC activation in 1321N1 cells stably expressing the hP2Y2R. The following applies: for EC50: read-out: Potency, EC50, P2Y2, 1321N1 astrocytoma cells expressing recombinant hP2Y2, mean ± SEM, NE = no effect. Type of assay: cell-based. In a few lines:
as §1

For a further assay, the target named is hP2Y4R (Homo sapiens, UniProt P51582). As to the kind of experiment: PLC activation in 1321N1 cells stably expressing the hP2Y4R. The following applies: percent of maximal activation by full agonist at 10 μM. Format: cell-based. In a few lines:
as §1

A further assay addresses T1, hP2Y14R (Homo sapiens, UniProt Q15391).
T1 sequence (Q15391 1-338): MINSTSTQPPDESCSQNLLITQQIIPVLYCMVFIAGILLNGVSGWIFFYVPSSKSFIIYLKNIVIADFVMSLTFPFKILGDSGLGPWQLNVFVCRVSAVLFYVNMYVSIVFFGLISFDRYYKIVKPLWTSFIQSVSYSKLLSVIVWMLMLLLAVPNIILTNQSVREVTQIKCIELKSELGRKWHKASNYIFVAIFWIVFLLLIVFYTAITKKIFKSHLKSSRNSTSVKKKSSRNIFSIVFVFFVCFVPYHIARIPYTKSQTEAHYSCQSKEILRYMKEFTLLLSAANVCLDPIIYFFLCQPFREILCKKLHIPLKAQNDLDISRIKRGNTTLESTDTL
Format: cell-based. The following applies: concentrations up to 10 μM; C6 rat glioma cells.

Assay [1] has as its system control 1321N1 astrocytoma cells. Put plainly: FCM labeling of control 1321N1 astrocytoma cells. Type of assay: cell-based, human. The following applies: 60 min incubation. In a few lines:
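Whole-cell flow cytometry labelling with the Alexa Fluor 488-tagged test compound, 400 nM. Autofluorescence came from cells without the probe. Nonspecific binding was taken in the presence of 100 μM UDP, and specific binding is total minus nonspecific. Fluorescence was converted to molecules of equivalent soluble fluorochrome (MESF). Histograms are from one of three independent experiments.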

The next assay addresses hP2Y1R (Homo sapiens, UniProt P47900). Put plainly: Labeling of 1321N1 cells expressing the hP2Y1R. Format: cell-based. The following applies: data not shown.
In assay [2] the target is P2Y6R-expressing 1321N1 astrocytoma cells (Homo sapiens, UniProt Q15077). As to the kind of experiment: Fluorescence/confocal microscopy of P2Y6R-expressing 1321N1 astrocytoma cells. Type of assay: cell-based. The following applies: for Inhibition of fluorescent labeling by 16 (micrographs): 500 nM, 30 min preincubation at 37 °C, 16 500 nM, 60 min. In a few lines: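 Stably P2Y6R-expressing 1321N1 astrocytoma cells were exposed to an Alexa Fluor 488-conjugated nucleotide agonist (500 nM, 60 min, 37 °C), with or without a known P2Y6R agonist or a diisothiocyanate antagonist. Green fluorescence was imaged on a fluorescence microscope (excitation 495 nm, emission 519 nm).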

The test system of assay [3] is 1321N1 astrocytoma cells not expressing a P2YR. Put plainly: Fluorescence microscopy of 1321N1 astrocytoma cells not expressing a P2YR. Type of assay: cell-based, human. The following applies: incubated with 16. The method, boiled down:
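Confocal microscopy of 1321N1 astrocytoma cells incubated with the fluorescent test compound at 2 μM (figure panels give 1 μM) for 60 min at 37 °C. Cell-associated fluorescence was compared with receptor-expressing cells and with cells without the probe.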

The target in assay [4] is P2Y6R expressed on 1321N1 astrocytoma cells (Homo sapiens, UniProt Q15077). Put plainly: Flow cytometry. Format: cell-based. The following applies: for Inhibition of fluorescent binding of 16 to 1321N1-P2Y6R cells: 30 min pre-incubation, then 16 for 2 min, FCM. The method, boiled down:
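1321N1 human astrocytoma cells stably expressing human P2Y6R were pre-incubated 30 min with known P2Y6R ligands. Cells were then exposed for 2 min to an Alexa Fluor 488-conjugated nucleotide agonist, and labeling was read by flow cytometry. Fluorescence was converted to MESF. Nonspecific binding was defined with 100 μM UDP, and autofluorescence came from receptor-expressing cells without probe.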

The test system of another assay is P2Y6R. The following applies: cited from earlier work; for EC50: read-out: P2Y6R agonist EC50.

Sequence of hP2Y2R (P41231 whole entry): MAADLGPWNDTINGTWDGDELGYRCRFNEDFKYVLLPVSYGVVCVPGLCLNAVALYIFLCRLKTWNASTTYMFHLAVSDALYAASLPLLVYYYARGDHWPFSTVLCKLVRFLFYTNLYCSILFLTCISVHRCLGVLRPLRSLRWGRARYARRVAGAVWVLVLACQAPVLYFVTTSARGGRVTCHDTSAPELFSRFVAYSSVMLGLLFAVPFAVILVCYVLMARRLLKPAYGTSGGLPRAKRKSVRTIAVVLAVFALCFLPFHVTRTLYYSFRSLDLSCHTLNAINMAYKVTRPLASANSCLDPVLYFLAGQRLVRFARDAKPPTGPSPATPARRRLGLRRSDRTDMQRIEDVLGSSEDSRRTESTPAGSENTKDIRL
Sequence of human (h) P2Y6R (Q15077 whole entry): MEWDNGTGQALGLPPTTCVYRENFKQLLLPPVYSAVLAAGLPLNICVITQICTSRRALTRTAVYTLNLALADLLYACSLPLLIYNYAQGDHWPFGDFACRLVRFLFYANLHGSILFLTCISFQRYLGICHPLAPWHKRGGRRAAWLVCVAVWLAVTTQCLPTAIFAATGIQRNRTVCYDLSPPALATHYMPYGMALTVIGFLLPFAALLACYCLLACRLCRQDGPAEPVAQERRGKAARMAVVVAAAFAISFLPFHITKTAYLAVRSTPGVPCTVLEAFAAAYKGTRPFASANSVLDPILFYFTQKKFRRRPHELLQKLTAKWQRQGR
Sequence of P2Y6R expressed on 1321N1 astrocytoma cells (Q15077 whole entry): as above
Sequence of P2Y6R-expressing 1321N1 astrocytoma cells (Q15077 whole entry): as above
Sequence of hP2Y4R (P51582 whole entry): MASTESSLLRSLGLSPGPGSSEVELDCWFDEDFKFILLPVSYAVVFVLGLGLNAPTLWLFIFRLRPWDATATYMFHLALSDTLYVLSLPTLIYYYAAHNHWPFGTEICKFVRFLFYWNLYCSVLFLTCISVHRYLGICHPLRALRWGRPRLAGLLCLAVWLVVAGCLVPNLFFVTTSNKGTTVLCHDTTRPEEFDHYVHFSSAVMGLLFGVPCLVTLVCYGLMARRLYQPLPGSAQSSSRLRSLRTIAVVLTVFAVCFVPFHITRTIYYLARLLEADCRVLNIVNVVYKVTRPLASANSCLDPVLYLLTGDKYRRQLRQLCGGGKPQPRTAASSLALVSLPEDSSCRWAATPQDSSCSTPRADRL
Sequence of hP2Y1R (P47900 whole entry): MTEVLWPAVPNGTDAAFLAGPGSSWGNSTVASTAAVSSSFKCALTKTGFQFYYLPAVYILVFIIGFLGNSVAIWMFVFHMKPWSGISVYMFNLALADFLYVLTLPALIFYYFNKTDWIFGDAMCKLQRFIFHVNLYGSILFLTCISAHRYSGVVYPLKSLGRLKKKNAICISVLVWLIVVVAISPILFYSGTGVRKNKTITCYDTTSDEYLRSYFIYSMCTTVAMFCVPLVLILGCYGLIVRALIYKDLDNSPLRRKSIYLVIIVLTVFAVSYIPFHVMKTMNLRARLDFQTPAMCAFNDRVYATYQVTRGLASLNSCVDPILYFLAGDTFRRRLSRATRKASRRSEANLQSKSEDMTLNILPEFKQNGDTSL

As to “(N^4-(3-(AlexaFluor-NH-(CH2)6-triazole-(CH2)2-C≡C)-benzyloxy))-CDP [Compound 16]”, on human (h) P2Y6R (ratio of EC50 values), the “Selectivity toward the P2Y6R in comparison to the P2Y2R” value was 280 fold and the “Selectivity toward the P2Y6R in comparison to the P2Y4R” value was over 1100 fold. For the same compound, the EC50 at human (h) P2Y6R (read-out: Potency, EC50, P2Y6, 1321N1 astrocytoma cells expressing recombinant hP2Y6, mean ± SEM) was determined as 0.009 ± 0.0019 µM. For the same compound, on human (h) P2Y6R (vs 15 lacking the fluorophore), the “P2Y6R potency gain over immediate precursor 15” value was found to be 11 fold. Further, on hP2Y2R, the EC50 turned out to be 2.5 ± 0.66 µM. The “% activation, P2Y4” value at hP2Y4R is under 50% ^c. The “Activation of the hP2Y14R” value on hP2Y14R is “did not activate”. For the same compound, the “Specific labeling of control 1321N1 cells” value in assay [1] is listed as “no specific labeling”. The “Specific labeling of 1321N1 cells expressing the hP2Y1R” value at hP2Y1R is “no specific labeling”. In assay [2] (2 μM, 60 min incubation at 37 °C, confocal microscopy), the “Cell-associated fluorescence, localization” value is “receptor-dependent and mainly intracellular”. The “Fluorescence of cells not expressing a P2YR” value in [3] is “no increase in fluorescence”.
Turning to `S=C=Nc1cccc(NC(=S)NCCCCNC(=S)Nc2cccc(N=C=S)c2)c1` [MRS2578], in assay [4] (1 μM), the “Inhibition of fluorescent binding of 16 to 1321N1-P2Y6R cells” value (shortened to “Inhibition … to 1321N1-P2Y6R cells”) is recorded as “significant reduction of labeling”. The “Inhibition of fluorescent labeling by 16 (micrographs)” value in assay [2] was “inhibit fluorescent labeling”.
For the compound `O=C(Cn1c(=O)ccn([C@@H]2O[C@H](COP(=O)(O)OP(=O)(O)O)[C@@H](O)[C@H]2O)c1=O)c1ccccc1` [Compound 2, 3-phenacyl-UDP], in the assay with P2Y6R, the EC50 was 0.07 µM.
For `O=c1ccn([C@@H]2O[C@H](COP(=O)(O)OP(=O)(O)O)[C@@H](O)[C@H]2O)c(=O)[nH]1` [Compound 1, Uridine 5′-diphosphate], the “Inhibition … to 1321N1-P2Y6R cells” value in assay [4] (10 μM) was “significant reduction of labeling”. In addition, the EC50 in the assay with P2Y6R (endogenous agonist) was 0.3 µM.
Turning to `C#CCCCOP(=O)(O)OP(=O)(O)OP(=O)(O)OC[C@H]1O[C@@H](n2cc/c(=N/OCc3ccccc3)[nH]c2=O)[C@H](O)[C@@H]1O` [Compound 23], the “Potency, EC50, P2Y6” value at human (h) P2Y6R (1321N1 astrocytoma cells expressing recombinant hP2Y6, mean ± SEM) was “nearly inactive”. For the same compound, the EC50 at hP2Y2R is over 10 µM. Moreover, at hP2Y4R, the “% activation, P2Y4” value is on record as under 50% ^c.
Turning to `CO/N=c1/ccn([C@@H]2O[C@H](COP(=O)(O)OP(=O)(O)OP(=O)(O)OC[C@H]3O[C@@H](n4ccc(=O)[nH]c4=O)[C@H](O)[C@@H]3O)[C@@H](O)[C@H]2O)c(=O)[nH]1` [Compound 8, P^1-(Uridine 5′-)-P^4-(N^4-methoxycytidine 5′-) triphosphate], the “Inhibition … to 1321N1-P2Y6R cells” value in [4] (0.5 μM) is “significant reduction of labeling”. The “Inhibition of fluorescent labeling by 16 (micrographs)” value in [2] is reported as “inhibit fluorescent labeling”.
As for `O=c1[nH]/c(=N\OCc2ccc(I)cc2)ccn1[C@@H]1O[C@H](COP(=O)(O)OP(=O)(O)O)[C@@H](O)[C@H]1O` [Compound 13], at hP2Y2R, the EC50 was over 10 µM. For the same compound, the “% activation, P2Y4” value on hP2Y4R was under 50% ^c.
On to `C#CCCOP(=O)(O)OP(=O)(O)OP(=O)(O)OC[C@H]1O[C@@H](n2cc/c(=N/OCc3ccccc3)[nH]c2=O)[C@H](O)[C@@H]1O` [Compound 22], for which, on hP2Y2R (percent of maximal activation by full agonist at 10 μM), the “% activation, P2Y2” value is on record as under 50% ^c. Besides, at hP2Y4R, the “% activation, P2Y4” value is listed as under 50% ^c.
Take `CO/N=c1/ccn([C@@H]2O[C@H](COP(=O)(O)OP(=O)(O)OP(=O)(O)Oc3ccc4ccccc4c3)[C@@H](O)[C@H]2O)c(=O)[nH]1` [Compound 20]: the “% activation, P2Y4” value on hP2Y4R is on record as under 50% ^c.
Regarding `O=c1[nH]/c(=N\OCc2cccc(Br)c2)ccn1[C@@H]1O[C@H](COP(=O)(O)OP(=O)(O)O)[C@@H](O)[C@H]1O` [Compound 10], the “Selectivity toward the P2Y6R in comparison to the P2Y4R” value on human (h) P2Y6R (ratio of EC50 values) is over 260 fold.
“N^4-(3-(Cy5-NH-(CH2)6-triazole-(CH2)2-C≡C)-benzyloxy)-CDP [Compound 17]”: in assay [4] (100 nM to 1 μM), the “Blockade of cell labeling by 100 μM UDP” value is “could not be blocked” and the “Dependence of 1321N1 cell labeling on P2Y6R expression” value was “independent of the expression of the P2Y6R”.
For `O=c1[nH]/c(=N\OCc2ccccc2)ccn1[C@@H]1O[C@H](COP(=O)(O)OP(=O)(O)O)[C@@H](O)[C@H]1O` [Compound 6, N^4-benzyloxy-CDP], in the assay on P2Y6R, the “P2Y6R selectivity vs. P2Y2R” value was 82 fold and the “P2Y6R selectivity vs. P2Y4R” value was 44 fold.
